Results as given in ChEMBL document CHEMBL1151442, “Genetic and phenotypic identification of fusidic acid-resistant mutants with the small-colony-variant phenotype in Staphylococcus aureus” (2007).
≈ marks a conversion by molar mass, not a printed value.

Assays:
Type in all cases: functional
Staphylococcus aureus [1] = assay: Antibacterial activity against kanamycin-resistant Staphylococcus aureus AH362 (SCV-34) harboring TAA stop codon at nucleotide 282 in rplF gene after 18 to 24 hrs by Etest strip assay
Method in brief: (§1)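 SCVs of a Rifr 8325-4 derivative were selected on LA with KAN at 8, 16 or 24 μg/ml for 48 h at 37°C. They were purified at the same KAN level and screened on LA plus FA 1 μg/ml.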

Staphylococcus aureus [2] = assay: Antibacterial activity against kanamycin-resistant Staphylococcus aureus AH332 (SCV-4) harboring Ala655Glu mutation in fusA gene after 18 to 24 hrs by Etest strip assay; method in brief: as §1
Staphylococcus aureus [3] = assay: Antibacterial activity against fusidic acid-resistant Staphylococcus aureus AH190 harboring Arg464His mutation in fusA gene after 18 to 24 hrs by Etest strip assay
Method in brief: (§2)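 Mutants of lab strain 8325-4 were selected on LA with FA 2 μg/ml for 48 h at 37°C and purified on selective medium. For the MIC, one colony was suspended in 0.9% NaCl to 0.5 McFarland and swabbed onto Mueller-Hinton agar. An Etest strip was applied and plates were incubated at 37°C for 18–24 h until the lawn was evident.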

Staphylococcus aureus [4] = assay: Antibacterial activity against kanamycin-resistant Staphylococcus aureus AH347 (SCV-19) harboring Arg659Ser mutation in fusA gene after 18 to 24 hrs by Etest strip assay; method in brief: as §1
Staphylococcus aureus [5] = assay: Antibacterial activity against kanamycin-resistant Staphylococcus aureus AH367 (SCV-39) harboring Gly664Ser mutation in fusA gene after 18 to 24 hrs by Etest strip assay; method in brief: as §1
Staphylococcus aureus [6] = assay: Antibacterial activity against kanamycin-resistant and fusidic acid-susceptible Staphylococcus aureus AH421 harboring Pro404Arg mutation in fusA gene after 18 to 24 hrs by Etest strip assay
Method in brief: (§3)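 Etest MIC: a single colony was suspended in 0.9% NaCl to 0.5 McFarland and swabbed over Mueller-Hinton agar. The strip was applied and plates were incubated at 37°C for 18 to 24 h until an SCV lawn grew.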

Staphylococcus aureus [7] = assay: Antibacterial activity against fusidic acid-susceptible wild type Staphylococcus aureus 8325-4 after 18 to 24 hrs by Etest strip assay
Method in brief: (§4)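 The inoculum was a single colony suspended in 0.9% NaCl to 0.5 McFarland and swabbed over a Mueller-Hinton agar plate. An Etest gradient strip was then applied, and the plate was incubated at 37°C for 18 to 24 h until lawn growth was evident. MIC was read from the strip following the manufacturer's instructions.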

Staphylococcus aureus [8] = assay: Antibacterial activity against kanamycin-resistant Staphylococcus aureus AH336 (SCV-8) harboring His438Asn mutation in fusA gene after 18 to 24 hrs by Etest strip assay; method in brief: as §1
Staphylococcus aureus [9] = assay: Antibacterial activity against fusidic acid-resistant Staphylococcus aureus AH206 harboring Arg464Ser mutation in fusA gene after 18 to 24 hrs by Etest strip assay; method in brief: as §2
Staphylococcus aureus [10] = assay: Antibacterial activity against kanamycin-resistant Staphylococcus aureus AH351 (SCV-23) harboring -4 frameshift mutation at nucleotide 45-48 in rplF gene after 18 to 24 hrs by Etest strip assay; method in brief: as §1
Staphylococcus aureus [11] = assay: Antibacterial activity against kanamycin-resistant Staphylococcus aureus AH366 (SCV-38) harboring Pro114His mutation in fusA gene after 18 to 24 hrs by Etest strip assay; method in brief: as §1
Staphylococcus aureus [12] = assay: Antibacterial activity against kanamycin-resistant Staphylococcus aureus AH392 (SCV-64) harboring -1 frameshift mutation at nucleotide 383 in rplF gene after 18 to 24 hrs by Etest strip assay; method in brief: as §3
Staphylococcus aureus [13] = assay: Antibacterial activity against kanamycin-susceptible wild type Staphylococcus aureus AH001 after 18 to 24 hrs by Etest strip assay; method in brief: as §4
Staphylococcus aureus [14] = assay: Antibacterial activity against fusidic acid-resistant Staphylococcus aureus AH209 harboring deletion of nucleotide 404-427 in rplF gene after 18 to 24 hrs by Etest strip assay; method in brief: as §2
Staphylococcus aureus [15] = assay: Antibacterial activity against kanamycin-resistant Staphylococcus aureus AH386 (SCV-58) harboring -1 frameshift mutation at nucleotide 90 in rplF gene after 18 to 24 hrs by Etest strip assay; method in brief: as §1
Staphylococcus aureus [16] = assay: Antibacterial activity against kanamycin-resistant and fusidic acid-susceptible Staphylococcus aureus AH417 harboring -1 frameshift mutation at nucleotide 422 in rplF gene after 18 to 24 hrs by Etest strip assay; method in brief: as §3
Staphylococcus aureus [17] = assay: Antibacterial activity against kanamycin-resistant Staphylococcus aureus AH377 (SCV-49) harboring +1 frameshift mutation at nucleotide 23 in rplF gene after 18 to 24 hrs by Etest strip assay; method in brief: as §1
Staphylococcus aureus [18] = assay: Antibacterial activity against kanamycin-resistant and fusidic acid-susceptible Staphylococcus aureus AH290 harboring duplication mutation at nucleotide 202-293 in rplF gene after 18 to 24 hrs by Etest strip assay; method in brief: as §3
Staphylococcus aureus [19] = assay: Antibacterial activity against kanamycin-resistant Staphylococcus aureus AH352 (SCV-24) harboring -1 frameshift mutation at nucleotide 106 in rplF gene after 18 to 24 hrs by Etest strip assay; method in brief: as §1
Staphylococcus aureus [20] = assay: Antibacterial activity against fusidic acid-resistant Staphylococcus aureus AH204 harboring deletion of nucleotide 203-231 in rplF gene after 18 to 24 hrs by Etest strip assay; method in brief: as §2
Staphylococcus aureus [21] = assay: Ratio of MIC for kanamycin-resistant Staphylococcus aureus harboring mutations in FusA gene to MIC for wild type kanamycin-susceptible Staphylococcus aureus AH001
Staphylococcus aureus [22] = assay: Antibacterial activity against kanamycin-resistant Staphylococcus aureus AH331 (SCV-3) harboring Arg659His mutation in fusA gene after 18 to 24 hrs by Etest strip assay; method in brief: as §1
Staphylococcus aureus [23] = assay: Antibacterial activity against kanamycin-resistant and fusidic acid-susceptible Staphylococcus aureus AH298 harboring Gly664Val mutation in fusA gene after 18 to 24 hrs by Etest strip assay; method in brief: as §3
Staphylococcus aureus [24] = assay: Antibacterial activity against kanamycin-resistant and fusidic acid-susceptible Staphylococcus aureus AH287 harboring Ala655Glu mutation in fusA gene after 18 to 24 hrs by Etest strip assay; method in brief: as §3
Staphylococcus aureus [25] = assay: Antibacterial activity against kanamycin-resistant and fusidic acid-susceptible Staphylococcus aureus AH291 harboring Arg659His mutation in fusA gene after 18 to 24 hrs by Etest strip assay; method in brief: as §3
Staphylococcus aureus [26] = assay: Antibacterial activity against fusidic acid-resistant Staphylococcus aureus AH198 harboring Gly452Ser mutation in fusA gene after 18 to 24 hrs by Etest strip assay; method in brief: as §2
Staphylococcus aureus [27] = assay: Antibacterial activity against kanamycin-resistant Staphylococcus aureus AH364 (SCV-36) harboring Asp434Asn mutation in fusA gene after 18 to 24 hrs by Etest strip assay; method in brief: as §1
Staphylococcus aureus [28] = assay: Antibacterial activity against kanamycin-resistant and fusidic acid-susceptible Staphylococcus aureus AH420 harboring deletion of nucleotide 72-80 in rplF gene after 18 to 24 hrs by Etest strip assay; method in brief: as §3
Staphylococcus aureus [29] = assay: Antibacterial activity against kanamycin-resistant Staphylococcus aureus AH334 (SCV-6) harboring Thr436Ile mutation in fusA gene after 18 to 24 hrs by Etest strip assay; method in brief: as §1
Staphylococcus aureus [30] = assay: Antibacterial activity against kanamycin-resistant Staphylococcus aureus AH333 (SCV-5) harboring TAA stop codon at nucleotide 249 in rplF but gene after 18 to 24 hrs by Etest strip assay; method in brief: as §1
Staphylococcus aureus [31] = assay: Ratio of MIC for kanamycin-resistant Staphylococcus aureus harboring mutations in FusE gene to MIC for wild type kanamycin-susceptible Staphylococcus aureus AH001

SMILES | MIC (Staphylococcus aureus [1]) | MIC (Staphylococcus aureus [2]) | MIC (Staphylococcus aureus [3]) | MIC (Staphylococcus aureus [4]) | MIC (Staphylococcus aureus [5]) | MIC (Staphylococcus aureus [6]) | MIC (Staphylococcus aureus [7]) | MIC (Staphylococcus aureus [8]) | MIC (Staphylococcus aureus [9]) | MIC (Staphylococcus aureus [10]) | MIC (Staphylococcus aureus [11]) | MIC (Staphylococcus aureus [12]) | MIC (Staphylococcus aureus [13]) | MIC (Staphylococcus aureus [14]) | MIC (Staphylococcus aureus [15]) | MIC (Staphylococcus aureus [16]) | MIC (Staphylococcus aureus [17]) | MIC (Staphylococcus aureus [18]) | MIC (Staphylococcus aureus [19]) | MIC (Staphylococcus aureus [20]) | also measured
CC(=O)O[C@H]1C[C@@]2(C)[C@@H](C[C@@H](O)[C@H]3[C@@]4(C)CC[C@@H](O)[C@@H](C)[C@@H]4CC[C@@]32C)/C1=C(\CCC=C(C)C)C(=O)O [FUSIDIC ACID] | 12 µg/mL (≈ 23.2 µM) | 12 µg/mL (≈ 23.2 µM) | 6 µg/mL (≈ 11.6 µM) | 12 µg/mL (≈ 23.2 µM) | 12 µg/mL (≈ 23.2 µM) | 3 µg/mL (≈ 5.81 µM) | 0.125 µg/mL (≈ 0.242 µM) | 8 µg/mL (≈ 15.5 µM) | 6 µg/mL (≈ 11.6 µM) | 16 µg/mL | 12 µg/mL (≈ 23.2 µM) | 4 µg/mL | 0.125 µg/mL (≈ 0.242 µM) | 4 µg/mL (≈ 7.74 µM) | 24 µg/mL | 24 µg/mL | 4 µg/mL | 8 µg/mL (≈ 15.5 µM) | 4 µg/mL | 4 µg/mL (≈ 7.74 µM) | fold change (FC) (Staphylococcus aureus [21]): 32; MIC (Staphylococcus aureus [22]): 8 µg/mL (≈ 15.5 µM); MIC (Staphylococcus aureus [23]): 6 µg/mL (≈ 11.6 µM); MIC (Staphylococcus aureus [24]): 12 µg/mL (≈ 23.2 µM); MIC (Staphylococcus aureus [25]): 4 µg/mL (≈ 7.74 µM); MIC (Staphylococcus aureus [26]): 32 µg/mL (≈ 61.9 µM); MIC (Staphylococcus aureus [27]): 256 µg/mL (≈ 495 µM); MIC (Staphylococcus aureus [28]): 12 µg/mL (≈ 23.2 µM); MIC (Staphylococcus aureus [29]): 48 µg/mL (≈ 92.9 µM); MIC (Staphylococcus aureus [30]): 12 µg/mL (≈ 23.2 µM); fold change (FC) (Staphylococcus aureus [31]): 32
CN[C@@H]1[C@H](O[C@H]2[C@H](O[C@H]3[C@H](O)[C@@H](O)[C@H](N=C(N)N)[C@@H](O)[C@@H]3N=C(N)N)O[C@@H](C)[C@]2(O)C=O)O[C@@H](CO)[C@H](O)[C@H]1O [STREPTOMYCIN] | 256 µg/mL (≈ 440 µM) | 12 µg/mL (≈ 20.6 µM) | 8 µg/mL (≈ 13.8 µM) | 32 µg/mL (≈ 55 µM) | 16 µg/mL (≈ 27.5 µM) | 12 µg/mL (≈ 20.6 µM) | 3 µg/mL (≈ 5.16 µM) | 12 µg/mL (≈ 20.6 µM) | 8 µg/mL (≈ 13.8 µM) | 256 µg/mL | 24 µg/mL (≈ 41.3 µM) | 16 µg/mL | 3 µg/mL (≈ 5.16 µM) | 16 µg/mL (≈ 27.5 µM) | 96 µg/mL | 256 µg/mL | 24 µg/mL | 64 µg/mL (≈ 110 µM) | 24 µg/mL | 24 µg/mL (≈ 41.3 µM) | fold change (FC) (Staphylococcus aureus [21]): 3; MIC (Staphylococcus aureus [22]): 24 µg/mL (≈ 41.3 µM); MIC (Staphylococcus aureus [23]): 6 µg/mL (≈ 10.3 µM); MIC (Staphylococcus aureus [24]): 48 µg/mL (≈ 82.5 µM); MIC (Staphylococcus aureus [25]): 24 µg/mL (≈ 41.3 µM); MIC (Staphylococcus aureus [26]): 6 µg/mL (≈ 10.3 µM); MIC (Staphylococcus aureus [27]): 24 µg/mL (≈ 41.3 µM); MIC (Staphylococcus aureus [28]): 256 µg/mL (≈ 440 µM); MIC (Staphylococcus aureus [29]): 192 µg/mL (≈ 330 µM); MIC (Staphylococcus aureus [30]): 24 µg/mL (≈ 41.3 µM); fold change (FC) (Staphylococcus aureus [31]): 3
NC[C@H]1O[C@H](O[C@H]2[C@H](O)[C@@H](O[C@H]3O[C@H](CO)[C@@H](O)[C@H](N)[C@H]3O)[C@H](N)C[C@@H]2N)[C@H](O)[C@@H](O)[C@@H]1O [KANAMYCIN] | 128 µg/mL (≈ 264 µM) | 12 µg/mL (≈ 24.8 µM) | 4 µg/mL (≈ 8.26 µM) | 12 µg/mL (≈ 24.8 µM) | 12 µg/mL (≈ 24.8 µM) | 8 µg/mL (≈ 16.5 µM) | 1.5 µg/mL (≈ 3.1 µM) | 16 µg/mL (≈ 33 µM) | 6 µg/mL (≈ 12.4 µM) | 64 µg/mL | 12 µg/mL (≈ 24.8 µM) | 12 µg/mL | 1.5 µg/mL (≈ 3.1 µM) | 8 µg/mL (≈ 16.5 µM) | 256 µg/mL | 256 µg/mL | 6 µg/mL | 256 µg/mL (≈ 528 µM) | 6 µg/mL | 8 µg/mL (≈ 16.5 µM) | fold change (FC) (Staphylococcus aureus [21]): 3; MIC (Staphylococcus aureus [22]): 16 µg/mL (≈ 33 µM); MIC (Staphylococcus aureus [23]): 32 µg/mL (≈ 66 µM); MIC (Staphylococcus aureus [24]): 16 µg/mL (≈ 33 µM); MIC (Staphylococcus aureus [25]): 24 µg/mL (≈ 49.5 µM); MIC (Staphylococcus aureus [26]): 4 µg/mL (≈ 8.26 µM); MIC (Staphylococcus aureus [27]): 8 µg/mL (≈ 16.5 µM); MIC (Staphylococcus aureus [28]): 256 µg/mL (≈ 528 µM); MIC (Staphylococcus aureus [29]): 128 µg/mL (≈ 264 µM); MIC (Staphylococcus aureus [30]): 8 µg/mL (≈ 16.5 µM); fold change (FC) (Staphylococcus aureus [31]): 3
